Structures are written as SMILES.

For the first experiment, the target named is sigma receptor (guinea pig). Nature of the experiment: In vitro inhibitory activity against [3H]- (+)-3-PPP binding to sigma receptor in guinea pig brain membrane homogenates.
A word on the IC50: it is the point on the concentration scale where inhibition reaches its midpoint. As for `N=C(N)N(c1ccccc1)c1ccccc1`, the IC50 was > 100 µM.

The next experiment has as its target Glutamate [NMDA] receptor. Put plainly: In vitro inhibitory activity against [3H]-TCP binding to PCP receptor in guinea pig brain membrane homogenates. It is filed as cell membranes, Cavia porcellus. The essentials:
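Displacement of 1.8 nM [3H]TCP (100 Ci/mmol) from guinea pig brain membranes (800 μg protein/mL, 50 mM Tris-HCl pH 7.4). Incubation 45 min at room temperature. Nonspecific binding defined by 10 μM PCP. Vacuum filtration on glass-fiber filters, two washes, scintillation counting. IC50 interpolated from semilog displacement curves.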
`Cc1cccc(NC(=N)Nc2cccc(C)c2)c1` displayed an IC50 of 0.37 µM.

With `CCc1ccccc1N=C(N)Nc1ccccc1CC`, the IC50 was 0.358 µM.

As for `Cc1cccc(C)c1N=C(N)Nc1c(C)cccc1C`, the IC50 is 32 µM.

In turn, `Cc1cc([N+](=O)[O-])ccc1NC(N)=Nc1cccc(O)c1` displayed an IC50 of 37 µM.

As for `NC(=Nc1ccccc1I)Nc1ccccc1I`, the IC50 worked out at 0.21 µM.

Regarding `NC1=Nc2ccccc2CN1c1ccccc1`, the IC50 was > 10 µM.

`Cc1ccccc1/N=C(/N)Nc1cccc(O)c1` had an IC50 of 2.5 µM.

The compound `N=C(NCc1ccccc1)NCc1ccccc1` returned an IC50 of 6.8 µM.

`Cc1cc([N+](=O)[O-])ccc1NC(=N)Nc1ccc([N+](=O)[O-])cc1C` showed an IC50 of 4.3 µM.

On to `CN=C(NC1CCCCC1)NC1CCCCC1`, for which the IC50 is > 10 µM.

In the case of `NC1=NCCN1c1ccccc1`, the half-maximal inhibitory concentration (IC50) was > 10 µM.

`Cc1ccccc1/N=C(/N)Nc1ccc(N)cc1C` came in with an IC50 of 4.35 µM.

For the compound `N=C(NC1CCCCC1)NC12CC3CC(CC(C3)C1)C2`, the IC50 was > 10 µM.

Consider `N=C(NC1C2CC3CC(C2)CC1C3)NC1C2CC3CC(C2)CC1C3` (stereo not drawn), for which the IC50 was > 10 µM.

Turning to `CNC(=N)NC`, the IC50 is > 10 µM.

As to `N=C(NC12CC3CC(CC(C3)C1)C2)NC12CC3CC(CC(C3)C1)C2`, the IC50 was > 10 µM.

Compound `N=C(Nc1ccccc1)Nc1ccccc1` gave an IC50 of 3.45 µM.

The compound `Cc1ccccc1N=C(N)Nc1ccccc1N` yielded a 50% inhibitory concentration (IC50) of 12 µM.

The compound `Cc1ccccc1/N=C(/N)Nc1c(C)cccc1C` showed an IC50 of 1.9 µM.

The compound `CCc1cccc(NC(=N)Nc2cccc(CC)c2)c1` yielded an IC50 of 0.082 µM.

For the compound `ONC(=NC1CCCCC1)NC1CCCCC1`, the IC50 was > 10 µM.

On to `Cc1ccccc1N=C(N)NC1CCCCC1`, for which the IC50 is > 10 µM.

On to `Cc1cc(N)ccc1NC(=N)Nc1ccc(N)cc1C`, for which the half-inhibitory concentration (IC50) is > 100 µM.

In the case of `Cc1ccccc1N=C(N)Nc1ccccc1I`, the IC50 turned out to be 2.05 µM.

As for `Cc1cc(Br)ccc1N=C(N)Nc1ccc(Br)cc1C`, the IC50 was > 10 µM.

Compound `CCCCNC(=N)NCCCC` came in with an IC50 of 49 µM.

The compound `NC(=Nc1ccc(Br)cc1)Nc1ccc(Br)cc1` came in with an IC50 of 34 µM.

As to `N=C(Nc1ccccc1C(F)(F)F)Nc1ccccc1C(F)(F)F`, the IC50 is 4.15 µM.

As for `Cc1ccc(N=C(N)Nc2ccc(C)cc2)cc1`, the IC50 worked out at 31 µM.

The compound `Cc1ccccc1NC(N)=Nc1ccccc1[N+](=O)[O-]` yielded an IC50 of 2.1 µM.

As to `Cc1ccccc1/N=C(/N)Nc1ccc([N+](=O)[O-])cc1C`, the IC50 came to 5.7 µM.

`Cc1ccccc1/N=C(\N)NC12CC3CC(CC(C3)C1)C2`: the IC50 is 32 µM.

Consider `NC(=NC1CCCCC1)NC1CCCCC1`, for which the IC50 is > 10 µM.

Turning to `Cc1ccccc1NC(=N)Nc1ccccc1C` [DITOLYLGUANIDINE], the IC50 amounted to 7.8 µM.

The next experiment deals with Glutamate [NMDA] receptor. Put plainly: (§1) In vitro inhibitory activity against [3H](+)-MK-801 binding to PCP receptor in guinea pig brain membrane homogenates. It is filed as cell membranes, Cavia porcellus. The gist of the method:
(§2)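 [3H](+)-MK-801 (97 Ci/mmol) at 1 nM final with guinea pig brain membranes at 150 μg protein/mL. Assay and filtration buffer was 5 mM Tris-HCl pH 7.4. Incubation 4 h at 25 °C. Nonspecific binding measured with 10 μM TCP or MK-801. Bound ligand collected by glass-fiber filtration and counted by scintillation. IC50 taken from displacement curves.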
With `N=C(Nc1ccccc1I)NC1CC2CCC1C2` (stereo not drawn), the IC50 is > 10 µM.

Consider `NC1=Nc2cccc3cccc(c23)N1`, for which the IC50 is > 10 µM.

With `CN=C(NC1CCCCC1)NC1CCCCC1`, the IC50 is > 10 µM.

As for `Cc1ccccc1NC(N)=NC1CC2CCC1C2` (stereo not drawn), the IC50 is > 10 µM.

In another experiment the target is Glutamate [NMDA] receptor. The description is as §1. Type of experiment: cell membranes, Cavia porcellus. The essentials: as §2
Compound `CC(C)c1ccccc1N=C(N)Nc1ccccc1C(C)C` returned an IC50 of 0.275 µM.

Compound `Cc1cccc(NC(=N)Nc2cccc(C)c2)c1` showed an IC50 of 0.33 µM.

Take `N=C(Nc1ccccc1I)NC1CC2CCC1C2` (stereo not drawn): the IC50 was > 10 µM.

As to `CCc1ccccc1N=C(N)Nc1ccccc1CC`, the IC50 turned out to be 0.82 µM.

For `NC1=Nc2ccccc2-c2ccccc2N1`, the IC50 is > 10 µM.

`NC(=Nc1ccccc1I)Nc1ccccc1I` returned an IC50 of 0.24 µM.

Regarding `NC(=Nc1ccccc1-c1ccccc1)NC12CC3CC(CC(C3)C1)C2`, the IC50 is > 10 µM.

Compound `N=C(Nc1ccccc1/C=C/c1ccccc1)NC12CC3CC(CC(C3)C1)C2` came in with an IC50 of 3.5 µM.

`Cc1ccccc1/N=C(\N)NC12CC3CC(C)(CC(C)(C3)C1)C2`: the IC50 came to 2 µM.

Take `CCCCCCCCN=C(NC1CCCCC1)NC1CCCCC1`: the IC50 was > 10 µM.

As to `N=C(Nc1ccccc1CCc1ccccc1)NC12CC3CC(CC(C3)C1)C2`, the IC50 was > 10 µM.

In the case of `N=C(Nc1ccccc1/C=C/c1ccccc1)NC1C2CC3CC(C2)CC1C3` (stereo not drawn), the IC50 is > 10 µM.

With `Cc1ccccc1N/C(N)=N/C1CC[C@@]2(C)C(=CCC3C2CC[C@@]2(C)C3CC[C@@H]2C(C)CCCC(C)C)C1` (stereo partly drawn), the IC50 is > 10 µM.

As to `N=C(NC1C[C@H]1c1ccccc1)NC12CC3CC(CC(C3)C1)C2` (stereo partly drawn), the IC50 was > 10 µM.

`N=C(NC1CC2CCC1C2)NC1CC2CCC1C2` (stereo not drawn) [listing 1 of 2 here]: the IC50 is > 10 µM.

In turn, `CC12CC3CC(C)(C1)CC(/N=C(\N)Nc1ccccc1I)(C3)C2` gave an IC50 of 4 µM.

As for `N=C(Nc1ccccc1I)NC1C2CC3CC(C2)CC1C3` (stereo not drawn), the IC50 is > 10 µM.

On to `CC(=O)[C@H]1CCC2C3CC=C4CC(/N=C(\N)Nc5ccccc5C)CC[C@]4(C)C3CC[C@@]21C` (stereo partly drawn), for which the IC50 is > 10 µM.

As to `CC1(C)C2CCC1(C)C(/N=C(\N)Nc1ccccc1I)C2` (stereo not drawn), the IC50 is > 10 µM.

For the compound `NC(=Nc1ccccc1I)NC12CC3CC(CC(C3)C1)C2`, the IC50 is > 10 µM.

In turn, `N=C(NC1CC2CCC1C2)NC1CC2CCC1C2` (stereo not drawn) [listing 2 of 2 here] gave an IC50 of 5 µM.

For `CC(C)(C)/N=C(\N)Nc1ccccc1I`, the IC50 was > 9.6 µM.

As to `N=C(Nc1ccccc1/C=C/c1c(F)c(F)c(F)c(F)c1F)NC12CC3CC(CC(C3)C1)C2`, the IC50 is > 10 µM.

As for `CC12CC3CC(C)(C1)CC(/N=C(\N)Nc1ccccc1/C=C/c1ccccc1)(C3)C2`, the IC50 is > 10 µM.

As for `CCc1ccc(NC(=N)Nc2ccc(CC)cc2)cc1`, the IC50 turned out to be 10.3 µM.

Take `Cc1cc(N)ccc1N=C(N)Nc1cccc(O)c1`: the IC50 was > 10 µM.

Compound `CC(C)(C)c1ccccc1N=C(N)Nc1ccccc1C(C)(C)C` yielded an IC50 of 38.3 µM.

On to `N/C(=N\c1ccccc1[N+](=O)[O-])NC12CC3CC(CC(C3)C1)C2`, for which the IC50 is > 10 µM.

In the case of `CCc1cccc(NC(=N)Nc2cccc(CC)c2)c1`, the IC50 was 0.168 µM.

As to `N=C(Nc1ccccc1I)Nc1ccccc1/C=C/c1ccccc1`, the IC50 was > 10 µM.

Consider `Cc1ccccc1N=C(N)NC1CCCCC1`, for which the IC50 was 10 µM.

`CCCc1cccc(NC(=N)Nc2cccc(CCC)c2)c1` gave an IC50 of 2.11 µM.

As for `N=C(Nc1cccc2ccccc12)Nc1cccc2ccccc12`, the IC50 came to 0.134 µM.

`Cc1ccccc1NC(N)=NC1CC2CCC1(C)C2(C)C` (stereo not drawn) showed an IC50 of 5 µM.

On to `Cc1ccccc1/N=C(\N)NC1C2CC3CC(C2)CC1C3` (stereo not drawn), for which the IC50 is > 10 µM.

As to `NC(=Nc1ccccc1-c1ccccc1)Nc1ccccc1-c1ccccc1`, the IC50 is > 10 µM.

Regarding `Cc1ccc(N=C(N)Nc2ccc(C)cc2)cc1`, the IC50 is 13.3 µM.

The compound `CC(C)c1ccc(NC(=N)Nc2ccc(C(C)C)cc2)cc1` showed an IC50 of 26.8 µM.

As to `Cc1ccccc1NC(N)=NC1CC2CCC1C2` (stereo not drawn), the IC50 was > 10 µM.

With `CC(C)c1cccc(NC(=N)Nc2cccc(C(C)C)c2)c1`, the IC50 was determined as 0.498 µM.

With `N=C1N(c2ccccc2)CCN1c1ccccc1`, the IC50 was > 10 µM.

In the case of `NC(=Nc1ccccc1-c1ccccc1)Nc1cccc2ccccc12`, the IC50 is > 10 µM.

Take `Cc1ccccc1/N=C(/N)Nc1ccccc1/C=C/c1ccccc1`: the IC50 was > 10 µM.

The compound `Cc1ccccc1NC(=N)Nc1ccccc1C` [DITOLYLGUANIDINE] displayed an IC50 of 10.7 µM.

The record behind these values is ChEMBL document CHEMBL1125137, “Synthesis and structure-activity relationships of N,N'-di-o-tolylguanidine analogues, high-affinity ligands for the haloperidol-sensitive sigma receptor” (J Med Chem, 1990).
